Screening results deposited in PubChem BioAssay by several laboratories.
Rows were chosen to be rich in hits. Some 4% of all compounds tested hit in one or more screens of this group.
DAGLB inh: diacylglycerol lipase beta (human) inhibition. HEK293T DAGLB membrane lysate, EnzChek fluorogenic substrate. inhibition, % at 5.17 µM. AID 504411. actives 0.059% (n = 340,000); in the data active means inhibition above about 34%;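 further: 0% = enzyme with vehicle and 100% = wells lacking enzyme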
GPR7 antag: blocks human GPR7 receptor signaling; P48145; GPR7-expressing cells, fluorescence antagonist assay; inhibition, % at 4.4 µM; actives 1.1% (n = 290,000); AID 1861; in the data active means inhibition above about 16%, passing the limit was not always enough;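 further: cells stimulated with the agonist NPW; 0% = agonist with vehicle and 100% = vehicle without agonist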
Target sequence (P48145 whole entry, looked up): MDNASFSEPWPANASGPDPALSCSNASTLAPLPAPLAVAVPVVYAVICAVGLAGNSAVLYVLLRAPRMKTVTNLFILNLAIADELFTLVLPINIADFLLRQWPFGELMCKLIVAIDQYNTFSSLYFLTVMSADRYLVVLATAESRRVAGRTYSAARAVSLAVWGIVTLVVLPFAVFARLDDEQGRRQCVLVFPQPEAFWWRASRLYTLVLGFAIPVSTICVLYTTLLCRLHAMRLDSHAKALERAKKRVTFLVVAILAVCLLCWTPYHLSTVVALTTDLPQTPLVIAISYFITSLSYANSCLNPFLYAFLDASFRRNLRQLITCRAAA
TAAR1 agonist: human TAAR1 agonism. Q96RJ0. CHO RD-HGA16 TAAR1, Fluo-8 calcium fluorescence; vehicle wells 0%, saturating PEA agonist 100%. activation, % at 3 µM. actives 0.99% (n = 360,000). AID 624467;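 active means activation above the mean activation of all test compounds in the run plus 3 SD, cut at about 38% in these data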
Target sequence (Q96RJ0 whole entry, looked up): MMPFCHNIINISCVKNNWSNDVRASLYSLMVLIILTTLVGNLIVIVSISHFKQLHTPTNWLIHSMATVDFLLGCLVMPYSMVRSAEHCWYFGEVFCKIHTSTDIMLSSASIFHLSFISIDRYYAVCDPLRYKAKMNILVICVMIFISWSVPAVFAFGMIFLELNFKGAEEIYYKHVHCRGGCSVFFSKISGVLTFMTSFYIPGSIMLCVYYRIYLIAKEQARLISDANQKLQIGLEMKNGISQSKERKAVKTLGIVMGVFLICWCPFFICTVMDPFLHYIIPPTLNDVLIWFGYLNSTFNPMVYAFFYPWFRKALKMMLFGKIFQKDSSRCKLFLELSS
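Test system: RD-HGA16 (CHO) cells co-expressing Gα16 and hTAAR1; dosing: one-point dosing at 3 µM (nominal); timing: 17-24 h seeding, 75 min 37 °C dye, 30 min RT; signal: kinetic Fluo-8 calcium fluorescence; read-out basis: % activation relative to PEA EC100 response; controls: DMSO and PEA EC100; replicates: n 1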
MPTP inh: permeability transition pore inhibition. isolated mouse mitochondria, Ca2+ swelling absorbance, 30 min. inhibition, % at 10 µM. actives 1.4% (n = 360,000). AID 602449;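 active means inhibition of 50% or more, scaled per plate between neutral and stimulator controls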;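 further: 0% = DMSO wells given calcium and 100% = 1 mM EGTA wells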
TAAR1 antag: human TAAR1 antagonism. actives 1.5% (n = 360,000). CHO RD-HGA16 TAAR1, Fluo-8 calcium fluorescence, antagonist. AID 624466. Q96RJ0. inhibition, % at 3 µM;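 active means inhibition above a per-plate cutoff, the mean inhibition of test compounds on that plate plus 3 SD, cut at about 49% in these data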;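 further: 0% = DMSO plus EC80 beta-PEA response and 100% = DMSO alone without agonist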
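Assay system: CHO-derived RD-HGA16 cells stably expressing human TAAR1 plus Gα16. Timing: 140 s kinetic read after compound, 140 s after agonist. Technique: kinetic Fluo-8 calcium fluorescence measurement. Measure: % inhibition of agonist calcium response.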
Rh123 counter: mitochondrial membrane potential, counter-screen | shares compounds with MPTP inh | isolated mitochondria, Rhodamine 123 fluorescence | inhibition, % at 10 µM | actives 78% (n = 5,000) | AID 624504; in the data active means inhibition above about 22%;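 further: 0% = DMSO vehicle and 100% = positive control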
MPTP swell DR: dose response confirmation of mitochondrial permeability transition pore inhibitors. isolated mitochondria swelling, absorbance. IC50, µM. actives 58% (n = 780). shares compounds with MPTP inh. AID 651561; in the data active means IC50 below about 20 µM
MPTP cs DR: active in counter-screen for permeability transition pore inhibitors; shares compounds with MPTP inh; isolated mitochondria counterscreen, fluorescence read-out; IC50, µM; actives 49% (n = 780); in the data active means IC50 below about 80 µM
Starred values were filed as active, the others as inactive; i = inactive; . = no result given.

SMILES	DAGLB inh	GPR7 antag	TAAR1 agonist	MPTP inh	TAAR1 antag	Rh123 counter	others
CCCOc1ccc(/C=C/C(=O)Nc2ccc([N+](=O)[O-])cc2)cc1	-13.2	3.7	4.5	82.3*	29.6	86.3*
COc1ccc(CN2C(=O)CN(S(C)(=O)=O)CC2(C)C(=O)Nc2ccc3c(c2)OCCO3)cc1OC (stereo unspecified)	.	.	2.3	-0.2	-10.3	.
CC(C)(C)c1ccc(OCC(=O)NNC(=O)CCc2ccccc2)cc1	-0.5	7.0	4.8	1.3	-5.1	.
CSc1cccc(NC(=O)Nc2ccc(Cl)cc2)c1	-5.9	0.0	14.7	88.1*	41.6	103.8*
C=CCN1C(C(=O)OCC)CSCCS1(=O)=O (stereo unspecified)	.	.	2.6	.	6.4	.
COc1ccccc1/C=N/NC(=O)c1ccc(Cn2nc([N+](=O)[O-])cc2C)cc1	-1.7	-6.1	10.6	64.6*	44.8	-0.4	MPTP swell DR=>100;MPTP cs DR=>80
O=C(NCCc1ccccc1)C1CCN(c2ncccn2)CC1	0.3	-13.4	7.0	0.3	-21.8	.
Cc1cc(C)c2nc(N(CCCN(C)C)C(=O)c3ccc4c(c3)OCCO4)sc2c1	-0.4	.	9.9	88.7*	17.0	-18.2
N#CC1=C(N)NC(SCc2ccccc2)=C(C#N)C12CCCCC2	3.9	-8.8	19.2	68.2*	40.9	74.4*
NC(c1ccccc1)c1cccs1 (stereo unspecified)	.	.	-0.2	-0.5	-11.7	.
CCN(CC)CCSC(=O)C(c1ccccc1)c1ccccc1	.	.	2.1	65.0*	7.8	-2.5	MPTP swell DR=i;MPTP cs DR=>80
COc1cc(CN2CCN(c3ncc(Cc4ccccc4)cn3)CC2)cc(OC)c1	.	.	3.6	.	-28.9	.
Cc1ccc(Cl)cc1NC(=O)N(C)CCOC(=O)Nc1cccc(Cl)c1	.	.	-0.2	.	27.1	.
CN1/C(=C/C=C/c2n(C)c3cc([N+](=O)[O-])c([N+](=O)[O-])cc3[n+]2C)C(C)(C)c2ccccc21	18.8	.	0.1	80.8*	-11.2	-9.3	MPTP swell DR=i;MPTP cs DR=<2.5*
COc1ccc(NC(=S)NC(NC(=O)c2cccc(C)c2)C(Cl)(Cl)Cl)c([N+](=O)[O-])c1 (stereo unspecified)	6.2	-10.1	6.7	71.4*	22.1	63.5*
CN(C)S(=O)(=O)c1ccc(Cl)c(C(=O)Nc2ccccc2[N+](=O)[O-])c1	3.1	-6.9	5.4	-1.2	10.5	.
Cc1cc(OC(F)F)ccc1NC(=O)Nc1ccc([N+](=O)[O-])cc1	-1.5	41.4*	8.6	98.8*	-0.7	86.0*
O=C(NNC1=C(C(=O)C(F)(F)F)CCC1)c1ccc(Cl)cc1	-18.2	6.2	-3.3	91.9*	16.3	76.9*
Cc1ccccc1NC(=O)C(=O)NCC1CCCN1S(=O)(=O)c1cccs1 (stereo unspecified)	1.9	.	1.4	-1.2	-8.4	.
Cc1ccc(CS(=O)Cc2ccc(C(=O)N3CCN(c4cccc(C)c4C)CC3)o2)cc1 (stereo unspecified)	-0.5	.	4.5	2.3	5.8	.
CCCCn1c(N)c(N(CCOC)C(=O)CCS(=O)(=O)c2ccc(C)cc2)c(=O)[nH]c1=O	2.3	.	0.6	-1.2	-4.8	.
CN1CCN(C(=O)c2cnn3c(C(F)(F)F)cc(-c4cccs4)nc23)CC1	-1.9	-2.4	1.0	0.4	-4.2	.
CCN1CCN(c2c(S(=O)(=O)c3ccc(Cl)cc3)cnc3ccccc23)CC1	.	.	6.6	.	28.7	.
Cc1ccc(S(=O)(=O)NCC(C)n2cncn2)cc1C (stereo unspecified)	0.9	3.1	-0.1	-0.4	-1.5	.
O=C(/C(N=Nc1cccc(C(F)(F)F)c1)=C(/O)c1cccs1)C(F)(F)F	10.7	-10.7	1.7	86.3*	12.6	82.1*
SMILES	DAGLB inh	GPR7 antag	TAAR1 agonist	MPTP inh	TAAR1 antag	Rh123 counter	others
O=C(COc1ccc(Br)cc1)Nc1ccc2c(c1)C(=O)NC2=O	1.9	8.5	1.7	3.4	12.1	.
O=C(Nc1nnc(SCc2ccc(Cl)cc2)s1)C1CCCO1 (stereo unspecified)	-4.0	-5.0	.	0.1	.	.
Cc1cc(SCC(=O)N/N=C/c2ccc(O)c(O)c2O)c(C)cc1Br	23.5	-10.4	22.3	91.9*	35.9	56.8*
O=C(Nc1ccccc1N1CCN(C(=O)c2ccc(Cl)cc2)CC1)c1cc2ccccc2o1	-7.6	-12.6	4.9	2.3	33.0	.
CCc1ccc2nc(N(CCN(C)C)C(=O)/C=C/c3cccs3)sc2c1	-3.0	21.4	.	1.0	.	.
O=C(Nc1ccc(C(O)(C(F)(F)F)C(F)(F)F)cc1)c1ccc(Cl)c([N+](=O)[O-])c1	-2.9	43.1*	5.5	82.6*	57.1*	67.1*
Cc1ccc(Cn2ncc3c(N4CCCC4)ncnc32)cc1	2.8	3.9	6.0	62.1*	1.1	1.1	MPTP swell DR=>100;MPTP cs DR=>80
CCOC(=O)C1=C(O)c2ccccc2C(=O)/C1=C\c1ccc(CC)cc1	1.1	-14.9	.	67.3*	.	76.8*
O=C(Nc1ccc(Cl)cc1)N1CCC(c2ccccc2)C1 (stereo unspecified)	-5.3	-11.2	0.8	86.1*	-2.7	91.4*
CCn1nnc(-c2ccccc2NS(=O)(=O)c2ccc(S(=O)(=O)N3CCCCCC3)cc2)n1	-6.5	-9.4	14.9	2.2	-1.4	.
N=C1/C(=C/c2cccs2)C(=O)N=C2SN=C(SCc3ccccc3)N12	32.7	-10.2	6.2	85.8*	15.7	70.9*
CC(C)[C@H](NC(=O)c1ccc(Cl)c(Cl)c1)C(=O)N1CCC[C@H]1C(=O)NCc1ccccc1	.	.	1.9	.	-19.4	.
O=C(CSc1nnc2n1CCCN2C(=S)Nc1ccc(Cl)cc1)c1ccccc1	-1.1	4.3	12.0	83.5*	25.3	88.7*
N#Cc1cccc(NC(=O)COC(=O)c2cc(S(=O)(=O)Nc3ccccc3Cl)ccc2O)c1	4.0	.	7.8	57.9*	28.0	85.9*
N#C/C(=C(/O)c1ccc([N+](=O)[O-])s1)c1nc2ccccc2[nH]1	8.4	-12.3	10.2	85.4*	-15.5	80.9*
CSc1ccccc1NC(=O)Nc1ccc(Cl)cc1	-6.9	19.3	13.2	92.4*	20.6	75.2*
Cc1ccc(-c2noc(C3CCCN(C(=O)c4ccc(C(C)(C)C)cc4)C3)n2)o1 (stereo unspecified)	-2.7	-8.1	0.7	61.1*	24.3	39.0*
O=C(COC(=O)CCC(=O)c1cccs1)Nc1ccc(S(=O)(=O)N2CCOCC2)cc1	1.8	-2.0	4.2	-2.9	-3.6	.
NC(=O)CN1CCOCCOCCOCCOCCOCC1	-1.3	-12.8	7.0	-0.2	2.3	.
O=C(Nc1ccc(Cl)cc1)Nc1cccnc1	-4.7	-3.1	47.7*	63.6*	39.7	82.7*
Cc1ccc(S(=O)(=O)N2[C@@H](c3ccc(F)cc3)C(C(=O)O)=CC[C@H]2c2ccc(Cl)cc2)cc1	0.8	.	2.3	-1.7	18.8	.
O=C(COc1ccc(-n2ccnc2)cc1)Nc1cccc(Cl)c1	0.2	2.7	7.9	88.6*	-3.0	57.1*
CC(=O)Nc1ccc(S(=O)(=O)NCCOc2ccc(Cl)cc2C)cc1	.	-15.8	7.9	0.0	12.0	.
COc1ccccc1NC(=O)Cc1csc(NC(=S)Nc2ccc(C)cc2)n1	-0.1	11.9	11.0	71.7*	27.2	74.6*
CCCCn1nnnc1C(c1ccccc1)N1CCN(c2c(Cl)cncc2Cl)CC1 (stereo unspecified)	.	.	-1.5	0.2	14.9	.
